In one data set the target is T1, α-amylase (Sus scrofa, UniProt P00690).
T1 sequence (P00690 16-511): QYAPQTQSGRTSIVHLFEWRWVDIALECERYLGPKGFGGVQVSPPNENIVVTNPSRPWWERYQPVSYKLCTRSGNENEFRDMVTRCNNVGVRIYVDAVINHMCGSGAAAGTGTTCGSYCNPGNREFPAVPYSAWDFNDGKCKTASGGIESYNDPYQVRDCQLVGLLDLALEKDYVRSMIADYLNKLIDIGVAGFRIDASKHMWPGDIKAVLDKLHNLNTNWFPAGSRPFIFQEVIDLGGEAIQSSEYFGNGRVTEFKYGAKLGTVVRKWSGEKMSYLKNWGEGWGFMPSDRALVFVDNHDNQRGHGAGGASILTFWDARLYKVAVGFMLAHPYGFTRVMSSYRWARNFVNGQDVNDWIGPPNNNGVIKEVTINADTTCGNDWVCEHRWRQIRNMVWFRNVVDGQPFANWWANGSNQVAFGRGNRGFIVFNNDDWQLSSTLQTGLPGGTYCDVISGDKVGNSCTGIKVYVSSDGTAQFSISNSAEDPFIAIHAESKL
Put plainly: α-Amylase inhibitory assay. It is filed as biochemical. The settings on record: at 100 μg mL^−1.

The target in data set [1] is rat intestinal α-glucosidase. Briefly: α-Glucosidase inhibition assay. The data set is classed as biochemical. To be noted: for α-glucosidase inhibition: at 100 μg mL^−1.
The next data set has as its target β-glucosidase. Put plainly: β-Glucosidase inhibition assay. It is filed as biochemical. To be noted: for β-glucosidase inhibition: at 100 μg mL^−1.
A short description of data set [2]: Solubility studies of nano-curcumin in water. It is filed as physicochemical. The settings on record: deionized water. In short, it runs like this:
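Each test sample was stirred in 30 mL deionized water at room temperature for 24 h to make a saturated solution. Undissolved particles were removed by centrifugation, and the liquid was filtered through a PTFE membrane. The filtrate was diluted with an equal volume of deionized water, and dissolved curcumin was quantified by UV/Vis absorbance at 422 nm.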

Data set [3] in a line: DPPH free radical scavenging assay. The settings on record: at 75 μg mL^−1. In short, it runs like this: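 Test samples were mixed with 3.0 mL of 0.1 mM DPPH in methanol, shaken vigorously, and held 30 min at room temperature in the dark. Absorbance was read at 515 nm and % scavenging calculated. BHT was the positive control and methanol the negative control.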
A general note: DPPH is a stable violet radical that fades when it is reduced.

≈ marks a conversion by molar mass, not a printed value.

In the case of `C[C@H]1O[C@H](O[C@H]2[C@H](O)[C@@H](O)[C@@H](O[C@H]3[C@H](O)[C@@H](O)C(O)O[C@@H]3CO)O[C@@H]2CO)[C@H](O)[C@@H](O)[C@@H]1N[C@H]1C=C(CO)[C@@H](O)[C@H](O)[C@H]1O` (stereo partly drawn) [Acarbose, acarbose], on α-amylase, the α-amylase inhibition came to 68.74 ± 0.28%. In addition, in data set [1], the “IC50, mean ± SD, α-Glucosidase” value was 45.76 ± 0.13 µg/mL (≈ 70.9 µM) and the α-glucosidase inhibition worked out at 66.04 ± 0.18%. At β-glucosidase, the “IC50, mean ± SD, β-Glucosidase” value is 45.55 ± 0.21 µg/mL (≈ 70.6 µM) and the β-glucosidase inhibition stood at 66.05 ± 0.47%.

For the molecule `COc1cc(/C=C/C(=O)CC(=O)/C=C/c2ccc(O)c(OC)c2)ccc1O` [Curcumin, diferuloylmethane], in data set [2], the concentration in solution (solubility at 24 h) came to 0.98 µg/mL (≈ 2.66 µM). In data set [2] (water, thermodynamic from solid), the thermodynamic solubility (in general, solubility found after equilibrating the solid with the medium) at 24 h amounted to 2.68 µM (≈ 0.987 µg/mL). Moreover, the “DPPH free radical scavenging activity” value in data set [3] turned out to be 45.63 ± 0.78%. In data set [1], this molecule displayed a α-glucosidase inhibition of 47.87 ± 0.31%. Further, on β-glucosidase, the “IC50, mean ± SD, β-Glucosidase” value was determined as 51.92 ± 0.14 µg/mL (≈ 141 µM) and the β-glucosidase inhibition came to 50.38 ± 0.11%.

`Cc1cc(C(C)(C)C)c(O)c(C(C)(C)C)c1` [BHT, Butylated hydroxytoluene]: the “DPPH free radical scavenging activity” value in data set [3] is on record as 50.48 ± 1.11%.
